According to ChEMBL document CHEMBL1121653, “Potential pancreatic imaging agents. Tellurium-123m labeled DL-alpha-amino-gamma-(phenyltelluro)butyric acid” (J Med Chem, 1981):

Assays:
[1] = system: Rattus norvegicus; assay: Compound was evaluated for the distribution of radioactivity in female rat kidneys at time interval 60 minutes following intravenous administration of [123mTe]- Labeled-DL-cu-Amino-r-( phenyltel1uro) butyric Acid, expressed as mean dose per gram of ti; assay type: ADME, organism-based, Kidney; conditions: in vivo, 1 h
Summary of the method: (§1)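 Female Fischer 344 rats, 10–12 weeks old (180–210 g), fed ad libitum, given the 123mTe-labeled amino acid through a lateral tail vein under ether anesthesia. The basic solution was neutralized to pH ~8 with 1 N HCl and filtered (0.22 μm) before injection. Rats were decapitated at 30 min, 60 min, 4 h or 24 h. Organs were rinsed in saline and weighed, and radioactivity was counted on a Ge(Li) analyzer. Values are %dose/g, mean ± SD of 3 rats.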

[2] = system: Rattus norvegicus; assay: Compound was evaluated for the distribution of radioactivity in female rat pancreas at time interval 60 minutes following intravenous administration of [123mTe]- Labeled-DL-cu-Amino-r-( phenyltel1uro) butyric Acid, expressed as mean dose per gram of t; assay type: ADME, organism-based; conditions: in vivo, 1 h; summary of the method: as §1
[3] = system: Rattus norvegicus; assay: Compound was evaluated for the distribution of radioactivity in female rat liver at time interval 60 minutes following intravenous administration of [123mTe]- Labeled-DL-cu-Amino-r-( phenyltel1uro) butyric Acid, expressed as mean dose per gram of tiss; assay type: ADME, organism-based; conditions: in vivo, 1 h; summary of the method: as §1
[4] = system: Rattus norvegicus; assay: Compound was evaluated for the distribution of radioactivity in female rat blood at time interval 60 minutes following intravenous administration of [123mTe]- Labeled-DL-cu-Amino-r-( phenyltel1uro) butyric Acid, expressed as mean dose per gram of tiss; assay type: ADME, organism-based; conditions: in vivo, 1 h; summary of the method: as §1
[5] = system: Rattus norvegicus; assay: Compound was evaluated for the distribution of radioactivity in female rat liver at time interval 24 hours following intravenous administration of [123mTe]- Labeled-DL-cu-Amino-r-( phenyltel1uro) butyric Acid, expressed as mean dose per gram of tissue; assay type: ADME, organism-based; conditions: in vivo; summary of the method: as §1
[6] = system: Rattus norvegicus; assay: Compound was evaluated for the distribution of radioactivity in female rat pancreas at time interval 4 hours following intravenous administration of [123mTe]- Labeled-DL-cu-Amino-r-( phenyltel1uro) butyric Acid, expressed as mean dose per gram of tiss; assay type: ADME, organism-based; conditions: in vivo; summary of the method: as §1
[7] = system: Rattus norvegicus; assay: Compound was evaluated for the distribution of radioactivity in female rat spleene at time interval 24 hours following intravenous administration of [123mTe]- Labeled-DL-cu-Amino-r-( phenyltel1uro) butyric Acid, expressed as mean dose per gram of tiss; assay type: ADME, organism-based, Spleen; conditions: in vivo; summary of the method: as §1
[8] = system: Rattus norvegicus; assay: Compound was evaluated for the distribution of radioactivity in female rat blood at time interval 24 hours following intravenous administration of [123mTe]- Labeled-DL-cu-Amino-r-( phenyltel1uro) butyric Acid, expressed as mean dose per gram of tissue; assay type: ADME, organism-based; conditions: in vivo; summary of the method: as §1
[9] = system: Rattus norvegicus; assay: Compound was evaluated for the distribution of radioactivity in female rat pancreas at time interval 24 hours following intravenous administration of [123mTe]- Labeled-DL-cu-Amino-r-( phenyltel1uro) butyric Acid, expressed as mean dose per gram of tissue; assay type: ADME, organism-based; conditions: in vivo; summary of the method: as §1
[10] = system: Rattus norvegicus; assay: Compound was evaluated for the distribution of radioactivity in female rat blood at time interval 4 hours following intravenous administration of [123mTe]- Labeled-DL-cu-Amino-r-( phenyltel1uro) butyric Acid, expressed as mean dose per gram of tissue; assay type: ADME, organism-based; conditions: in vivo; summary of the method: as §1
[11] = system: Rattus norvegicus; assay: Compound was evaluated for the distribution of radioactivity in female rat kidneys at time interval 30 minutes following intravenous administration in kidneys of [123mTe]- Labeled-DL-cu-Amino-r-( phenyltel1uro) butyric Acid, expressed as mean dose per; assay type: ADME, organism-based, Kidney; conditions: in vivo, 0.5 h; summary of the method: as §1
[12] = system: Rattus norvegicus; assay: Compound was evaluated for the distribution of radioactivity in female rat liver at time interval 30 minutes following intravenous administration of [123mTe]- Labeled-DL-cu-Amino-r-( phenyltel1uro) butyric Acid, expressed as mean dose per gram of tiss; assay type: ADME, organism-based; conditions: in vivo, 0.5 h; summary of the method: as §1
[13] = system: Rattus norvegicus; assay: Compound was evaluated for the distribution of radioactivity in female rat spleen at time interval 60 minutes following intravenous administration of [123mTe]- Labeled-DL-cu-Amino-r-( phenyltel1uro) butyric Acid, expressed as mean dose per gram of tis; assay type: ADME, organism-based; conditions: in vivo, 1 h; summary of the method: as §1
[14] = system: Rattus norvegicus; assay: Compound was evaluated for the distribution of radioactivity in female rat pancreas at time interval 30 minutes following intravenous administration of [123mTe]- Labeled-DL-cu-Amino-r-( phenyltel1uro) butyric Acid, expressed as mean dose per gram of t; assay type: ADME, organism-based; conditions: in vivo, 0.5 h; summary of the method: as §1
[15] = system: Rattus norvegicus; assay: Compound was evaluated for the distribution of radioactivity in female rat kidneys at time interval 4 hours following intravenous administration of [123mTe]- Labeled-DL-cu-Amino-r-( phenyltel1uro) butyric Acid, expressed as mean dose per gram of tissu; assay type: ADME, organism-based, Kidney; conditions: in vivo; summary of the method: as §1
[16] = system: Rattus norvegicus; assay: Compound was evaluated for the distribution of radioactivity in female rat liver at time interval 4 hours following intravenous administration of [123mTe]- Labeled-DL-cu-Amino-r-( phenyltel1uro) butyric Acid, expressed as mean dose per gram of tissue; assay type: ADME, organism-based; conditions: in vivo; summary of the method: as §1
[17] = system: Rattus norvegicus; assay: Compound was evaluated for the distribution of radioactivity in female rat kidneys at time interval 24 hours following intravenous administration of [123mTe]- Labeled-DL-cu-Amino-r-( phenyltel1uro) butyric Acid, expressed as mean dose per gram of tiss; assay type: ADME, organism-based, Kidney; conditions: in vivo; summary of the method: as §1
[18] = system: Rattus norvegicus; assay: Compound was evaluated for the distribution of radioactivity in female rat spleen at time interval 30 minutes following intravenous administration of [123mTe]- Labeled-DL-cu-Amino-r-( phenyltel1uro) butyric Acid, expressed as mean dose per gram of tis; assay type: ADME, organism-based; conditions: in vivo, 0.5 h; summary of the method: as §1
[19] = system: Rattus norvegicus; assay: Compound was evaluated for the distribution of radioactivity in female rat spleen at time interval 4 hours following intravenous administration of [123mTe]- Labeled-DL-cu-Amino-r-( phenyltel1uro) butyric Acid, expressed as mean dose per gram of tissue; assay type: ADME, organism-based; conditions: in vivo; summary of the method: as §1
[20] = system: Rattus norvegicus; assay: Compound was evaluated for the distribution of radioactivity in female rat blood at time interval 30 minutes following intravenous administration of [123mTe]- Labeled-DL-cu-Amino-r-( phenyltel1uro) butyric Acid, expressed as mean dose per gram of tiss; assay type: ADME, organism-based; conditions: in vivo, 0.5 h; summary of the method: as §1

NC(CC[Te]c1ccccc1)C(=O)O (stereo not given)
Dose [1]: 2.628%
Dose [2]: 0.654%
Dose [3]: 0.534%
Dose [4]: 0.497%
Dose [5]: 2.139%
Dose [6]: 0.434%
Dose [7]: 0.28%
Dose [8]: 0.485%
Dose [9]: 0.334%
Dose [10]: 0.451%
Dose [11]: 1.019%
Dose [12]: 0.32%
Dose [13]: 0.238%
Dose [14]: 0.206%
Dose [15]: 2.169%
Dose [16]: 1.046%
Dose [17]: 1.489%
Dose [18]: 0.129%
Dose [19]: 0.234%
Dose [20]: 0.208%
